Experiment [1] has as its target Hepatocyte growth factor receptor (Homo sapiens, UniProt P08581). Description: Inhibition of human MET.
Experiment [2] has as its target Platelet-derived growth factor receptor beta (Homo sapiens, UniProt P09619). Put plainly: Inhibition of human PDGFRbeta.
For experiment [3], the target named is T1, NUAK family SNF1-like kinase 1 (Homo sapiens, UniProt O60285).
T1 sequence (O60285 whole entry): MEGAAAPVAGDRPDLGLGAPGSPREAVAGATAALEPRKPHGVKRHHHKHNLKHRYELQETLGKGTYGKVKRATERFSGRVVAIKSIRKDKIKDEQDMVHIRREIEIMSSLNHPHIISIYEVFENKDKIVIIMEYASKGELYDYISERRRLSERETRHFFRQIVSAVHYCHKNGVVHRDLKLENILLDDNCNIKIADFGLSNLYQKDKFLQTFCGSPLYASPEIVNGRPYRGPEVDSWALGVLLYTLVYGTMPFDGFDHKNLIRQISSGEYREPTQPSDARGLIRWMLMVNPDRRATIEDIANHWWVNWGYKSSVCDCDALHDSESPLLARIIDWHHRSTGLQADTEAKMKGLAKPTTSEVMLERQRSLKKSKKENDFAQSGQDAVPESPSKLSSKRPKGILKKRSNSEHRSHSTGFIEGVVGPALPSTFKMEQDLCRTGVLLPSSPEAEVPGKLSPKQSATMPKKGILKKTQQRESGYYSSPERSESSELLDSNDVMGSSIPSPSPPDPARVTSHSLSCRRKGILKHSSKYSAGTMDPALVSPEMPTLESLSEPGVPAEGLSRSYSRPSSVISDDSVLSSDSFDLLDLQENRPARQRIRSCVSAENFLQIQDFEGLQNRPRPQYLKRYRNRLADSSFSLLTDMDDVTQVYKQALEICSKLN
Description: Inhibition of human ARK5.

Another experiment concerns the target T2, Ephrin type-B receptor 4 (Homo sapiens, UniProt P54760).
T2 sequence (P54760 whole entry): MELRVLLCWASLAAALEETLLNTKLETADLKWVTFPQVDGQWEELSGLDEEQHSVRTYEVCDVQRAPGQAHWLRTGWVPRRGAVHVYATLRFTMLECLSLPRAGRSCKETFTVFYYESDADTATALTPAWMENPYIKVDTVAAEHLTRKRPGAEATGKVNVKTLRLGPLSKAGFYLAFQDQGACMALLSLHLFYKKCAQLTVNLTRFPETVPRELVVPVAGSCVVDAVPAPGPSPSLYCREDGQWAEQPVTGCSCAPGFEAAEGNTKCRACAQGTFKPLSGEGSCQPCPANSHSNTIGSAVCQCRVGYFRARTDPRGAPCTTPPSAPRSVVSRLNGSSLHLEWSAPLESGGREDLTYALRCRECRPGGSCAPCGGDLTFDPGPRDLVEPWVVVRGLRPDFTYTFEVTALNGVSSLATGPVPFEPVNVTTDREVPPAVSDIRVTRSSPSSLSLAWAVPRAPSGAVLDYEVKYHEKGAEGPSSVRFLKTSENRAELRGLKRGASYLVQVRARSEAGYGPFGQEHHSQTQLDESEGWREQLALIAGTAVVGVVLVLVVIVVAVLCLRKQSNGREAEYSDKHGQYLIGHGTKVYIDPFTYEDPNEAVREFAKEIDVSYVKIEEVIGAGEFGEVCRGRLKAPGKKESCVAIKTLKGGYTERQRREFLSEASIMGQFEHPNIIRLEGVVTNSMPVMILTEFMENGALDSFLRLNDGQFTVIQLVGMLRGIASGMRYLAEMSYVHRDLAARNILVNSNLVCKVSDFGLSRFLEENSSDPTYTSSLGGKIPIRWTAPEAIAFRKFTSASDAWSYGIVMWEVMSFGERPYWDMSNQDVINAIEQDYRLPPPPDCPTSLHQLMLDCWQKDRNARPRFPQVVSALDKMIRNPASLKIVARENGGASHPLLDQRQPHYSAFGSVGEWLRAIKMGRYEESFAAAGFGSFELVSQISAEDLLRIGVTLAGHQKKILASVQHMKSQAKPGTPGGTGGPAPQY
Put plainly: Inhibition of human EPHB4.

Another experiment concerns the target Insulin receptor (Homo sapiens, UniProt P06213). Put plainly: Inhibition of human INSR.
Experiment [4] deals with Epidermal growth factor receptor (Homo sapiens, UniProt P00533). Put plainly: Inhibition of human EGFR.
Experiment [5] concerns the target Cyclin-dependent kinase 2 (Homo sapiens, UniProt P24941). Description: Inhibition of human CDK2/CycA.
The target of experiment [6] is Cyclin-dependent kinase 4/cyclin D1 (Homo sapiens, UniProt P11802). Description: Inhibition of human CDK4/CycD1. Type of experiment: protein-complex assay.
The target of experiment [7] is Serine/threonine-protein kinase B-raf (Homo sapiens, UniProt P15056, V600E). Description: Inhibition of human B-RAF-V600E mutant.
In experiment [8] the test system is Streptomyces lividans. Put plainly: Inhibition of aph8 positive Streptomyces lividans at 25 uM after 20 hrs by paper disk method. Type of experiment: functional. The following applies: read-out: IZ. The gist of the method:
(§1)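 Test culture was Streptomyces lividans carrying plasmid pSU23 with the aphVIII gene, whose kanamycin-inactivating activity depends on Ser/Thr kinase phosphorylation. Paper disks (7 mm) held kanamycin (5 µg/disk) plus test compound at subtoxic amounts, about half the minimal growth-inhibitory dose. Disks went on plates of log-phase cells at 28 °C for 20 h. Read-out was lysis zone diameter.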

Experiment [9] relates to Streptomyces lividans. Description: Inhibition of aph8 positive Streptomyces lividans at 100 uM after 20 hrs by paper disk method. Type of experiment: functional. The following applies: read-out: IZ. Put shortly:
as §1

In experiment [10] the test system is Streptomyces coelicolor. Description: Inhibition of aph8-induced kanamycin phosphorylation in Streptomyces coelicolor cell lysate assessed as [32Pi] incorporation into kanamycin at 10 uM by microplate scintillation counter relative to control. Further details: scale not given: the % may be the effect or the level left.
In experiment [11] the test system is Streptomyces lividans. Description: Inhibition of aph8 positive Streptomyces lividans at 5 uM after 20 hrs by paper disk method. The following applies: read-out: IZ. It is filed as functional. The gist of the method: as §1
Experiment [12] concerns Streptomyces lividans. Description: Inhibition of aph8 positive Streptomyces lividans at 50 uM after 20 hrs by paper disk method. Type of experiment: functional. The note with it: read-out: IZ. The gist of the method:
as §1

Experiment [13] relates to Streptomyces lividans. Description: Inhibition of aph8 positive Streptomyces lividans at 10 uM after 20 hrs by paper disk method. Type of experiment: functional. The note with it: read-out: IZ. Put shortly:
as §1

The test system of experiment [14] is Streptomyces coelicolor. Put plainly: Inhibition of aph8 phosphorylation in Streptomyces coelicolor cell lysate assessed as [32Pi] incorporation into aph8 at 500 nM by microplate scintillation counter relative to control. Further details: scale not given: the % may be the effect or the level left. Put shortly:
(§2)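 Radiometric in vitro assay of actinobacterial protein kinases. Kinases incubated under standard conditions with [γ-³²P]ATP and aphVIII as substrate, with or without modulators or inhibitors. Read-out was incorporation of the γ-phosphoryl residue into aphVIII.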

Experiment [15] concerns Streptomyces lividans. Description: Inhibition of aph8 positive Streptomyces lividans at 400 uM after 20 hrs by paper disk method. It is filed as functional. The following applies: read-out: IZ. Put shortly: as §1
Experiment [16] has as its system Streptomyces coelicolor. Put plainly: Inhibition of Ca(2+))/phosphatidylserine/diacylglycerol-dependent aph8 phosphorylation in Streptomyces coelicolor cell lysate assessed as [32Pi] incorporation into aph8 at 500 nM by microplate scintillation counter relative to control. Further details: scale not given: the % may be the effect or the level left. Put shortly: as §2

The test system of experiment [17] is Streptomyces lividans. Put plainly: Inhibition of aph8 positive Streptomyces lividans at 200 uM after 20 hrs by paper disk method. Type of experiment: functional. The following applies: read-out: IZ. The gist of the method: as §1
Experiment [18] addresses Vascular endothelial growth factor receptor 2 (Homo sapiens, UniProt P35968). Put plainly: Inhibition of human VEGFR2.
The target of experiment [19] is RAC-alpha serine/threonine-protein kinase (Homo sapiens, UniProt P31749). Description: Inhibition of human AKT1.
Experiment [20] concerns the target Serine/threonine-protein kinase PLK1 (Homo sapiens, UniProt P53350). Description: Inhibition of human PLK1.
Experiment [21] has as its target Receptor tyrosine-protein kinase erbB-2 (Homo sapiens, UniProt P04626). Put plainly: Inhibition of human ERBB2.
Experiment [22] concerns the target Proto-oncogene tyrosine-protein kinase Src (Homo sapiens, UniProt P12931). Put plainly: Inhibition of human SRC.
A further experiment deals with Focal adhesion kinase 1 (Homo sapiens, UniProt Q05397). Put plainly: Inhibition of human FAK.
Experiment [23] has as its target Insulin-like growth factor 1 receptor (Homo sapiens, UniProt P08069). Description: Inhibition of human IGF1R.

As usually defined, the IC50 is the concentration that gives 50% inhibition.

Chain of Serine/threonine-protein kinase B-raf (P15056 2-766 V600E limits assumed): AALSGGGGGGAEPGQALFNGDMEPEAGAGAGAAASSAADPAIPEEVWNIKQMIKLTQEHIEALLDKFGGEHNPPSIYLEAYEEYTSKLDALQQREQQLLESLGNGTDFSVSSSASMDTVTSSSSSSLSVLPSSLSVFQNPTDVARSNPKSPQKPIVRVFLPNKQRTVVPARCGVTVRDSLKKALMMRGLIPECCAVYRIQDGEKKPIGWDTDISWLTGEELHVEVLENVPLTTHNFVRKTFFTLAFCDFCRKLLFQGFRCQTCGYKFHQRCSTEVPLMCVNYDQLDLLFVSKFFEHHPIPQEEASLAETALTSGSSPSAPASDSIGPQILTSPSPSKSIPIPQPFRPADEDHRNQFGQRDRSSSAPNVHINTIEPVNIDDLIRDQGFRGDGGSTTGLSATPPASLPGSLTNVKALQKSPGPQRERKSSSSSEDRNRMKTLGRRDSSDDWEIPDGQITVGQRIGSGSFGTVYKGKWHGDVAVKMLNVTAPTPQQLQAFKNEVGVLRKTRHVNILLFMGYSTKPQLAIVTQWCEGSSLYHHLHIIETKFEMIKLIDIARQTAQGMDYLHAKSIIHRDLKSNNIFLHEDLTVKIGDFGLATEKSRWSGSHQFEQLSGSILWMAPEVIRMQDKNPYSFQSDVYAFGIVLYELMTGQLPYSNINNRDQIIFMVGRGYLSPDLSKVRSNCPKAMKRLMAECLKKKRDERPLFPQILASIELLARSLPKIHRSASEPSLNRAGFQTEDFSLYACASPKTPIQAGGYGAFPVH
Chain of Insulin receptor (P06213 28-758 limits assumed): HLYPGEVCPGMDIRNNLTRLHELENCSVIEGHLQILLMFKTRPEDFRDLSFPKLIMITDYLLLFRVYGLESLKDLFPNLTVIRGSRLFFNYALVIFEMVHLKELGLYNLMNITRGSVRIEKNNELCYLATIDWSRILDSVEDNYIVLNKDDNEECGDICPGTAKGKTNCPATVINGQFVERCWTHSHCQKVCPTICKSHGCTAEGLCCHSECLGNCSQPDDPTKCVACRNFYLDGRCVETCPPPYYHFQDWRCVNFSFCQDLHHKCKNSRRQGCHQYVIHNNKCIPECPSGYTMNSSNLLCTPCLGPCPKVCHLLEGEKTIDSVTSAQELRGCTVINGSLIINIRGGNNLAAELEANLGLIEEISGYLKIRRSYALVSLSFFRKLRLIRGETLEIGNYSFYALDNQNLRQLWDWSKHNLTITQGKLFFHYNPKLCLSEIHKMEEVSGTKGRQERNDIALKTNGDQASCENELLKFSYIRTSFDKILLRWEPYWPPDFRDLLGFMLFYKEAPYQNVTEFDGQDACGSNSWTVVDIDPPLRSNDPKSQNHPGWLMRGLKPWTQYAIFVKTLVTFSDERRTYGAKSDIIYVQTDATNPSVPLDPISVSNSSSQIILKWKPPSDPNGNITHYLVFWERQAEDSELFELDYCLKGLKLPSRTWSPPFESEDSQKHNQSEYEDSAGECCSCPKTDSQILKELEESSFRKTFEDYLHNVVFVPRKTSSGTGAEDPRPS
Chain of Insulin receptor (P06213 763-1382 limits assumed): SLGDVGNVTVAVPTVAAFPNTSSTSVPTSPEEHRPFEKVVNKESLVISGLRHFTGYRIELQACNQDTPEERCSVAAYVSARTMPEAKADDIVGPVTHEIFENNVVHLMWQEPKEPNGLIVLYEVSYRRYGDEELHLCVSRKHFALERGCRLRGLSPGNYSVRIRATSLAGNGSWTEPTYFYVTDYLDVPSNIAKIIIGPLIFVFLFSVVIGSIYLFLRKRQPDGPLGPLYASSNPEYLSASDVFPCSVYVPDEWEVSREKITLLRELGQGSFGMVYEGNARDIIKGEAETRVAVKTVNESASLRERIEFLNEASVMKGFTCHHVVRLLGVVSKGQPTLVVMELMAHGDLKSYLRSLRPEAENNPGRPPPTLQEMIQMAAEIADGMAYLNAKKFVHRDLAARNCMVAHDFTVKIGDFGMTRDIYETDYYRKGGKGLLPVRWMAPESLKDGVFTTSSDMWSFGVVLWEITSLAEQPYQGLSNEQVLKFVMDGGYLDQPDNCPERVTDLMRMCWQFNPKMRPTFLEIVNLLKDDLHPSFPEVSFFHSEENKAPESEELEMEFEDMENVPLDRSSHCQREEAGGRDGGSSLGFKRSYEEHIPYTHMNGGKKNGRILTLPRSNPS
Chain of Hepatocyte growth factor receptor (P08581 whole entry): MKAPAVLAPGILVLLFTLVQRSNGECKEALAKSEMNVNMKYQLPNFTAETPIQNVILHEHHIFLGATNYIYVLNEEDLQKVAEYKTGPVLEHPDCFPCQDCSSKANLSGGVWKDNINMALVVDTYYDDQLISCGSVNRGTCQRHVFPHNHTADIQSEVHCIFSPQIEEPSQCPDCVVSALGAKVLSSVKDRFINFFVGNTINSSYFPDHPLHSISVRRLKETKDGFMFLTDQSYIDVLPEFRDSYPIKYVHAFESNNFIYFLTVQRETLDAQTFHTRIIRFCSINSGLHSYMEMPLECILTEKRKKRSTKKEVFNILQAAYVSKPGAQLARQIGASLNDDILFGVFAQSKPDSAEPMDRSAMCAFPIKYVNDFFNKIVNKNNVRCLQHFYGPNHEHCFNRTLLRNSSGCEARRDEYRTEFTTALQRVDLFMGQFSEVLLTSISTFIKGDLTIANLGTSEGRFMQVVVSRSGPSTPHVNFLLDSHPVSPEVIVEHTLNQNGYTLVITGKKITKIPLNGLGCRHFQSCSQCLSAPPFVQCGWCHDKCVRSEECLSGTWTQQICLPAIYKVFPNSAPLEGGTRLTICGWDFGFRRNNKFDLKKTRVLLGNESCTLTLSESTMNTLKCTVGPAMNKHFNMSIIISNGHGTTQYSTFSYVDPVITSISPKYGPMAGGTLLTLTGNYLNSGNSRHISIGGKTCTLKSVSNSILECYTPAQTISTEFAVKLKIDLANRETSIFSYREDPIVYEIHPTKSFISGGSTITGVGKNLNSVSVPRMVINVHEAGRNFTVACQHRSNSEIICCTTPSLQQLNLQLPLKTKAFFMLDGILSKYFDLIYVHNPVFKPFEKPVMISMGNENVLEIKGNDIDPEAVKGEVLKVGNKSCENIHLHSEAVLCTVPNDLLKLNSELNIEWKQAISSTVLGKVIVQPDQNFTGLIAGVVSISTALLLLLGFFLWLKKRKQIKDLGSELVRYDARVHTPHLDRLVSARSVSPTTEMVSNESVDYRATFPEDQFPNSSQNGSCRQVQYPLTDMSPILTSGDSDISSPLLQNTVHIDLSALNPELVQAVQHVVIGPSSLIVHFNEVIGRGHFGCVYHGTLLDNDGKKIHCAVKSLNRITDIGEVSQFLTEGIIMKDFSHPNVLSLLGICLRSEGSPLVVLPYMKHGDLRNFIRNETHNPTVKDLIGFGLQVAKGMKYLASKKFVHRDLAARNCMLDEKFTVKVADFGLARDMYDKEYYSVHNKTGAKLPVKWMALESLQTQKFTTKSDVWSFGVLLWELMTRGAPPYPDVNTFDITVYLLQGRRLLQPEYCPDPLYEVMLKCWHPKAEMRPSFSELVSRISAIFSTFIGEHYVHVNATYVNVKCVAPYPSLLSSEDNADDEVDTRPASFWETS
Chain of Cyclin-dependent kinase 4/cyclin D1 (P11802 whole entry): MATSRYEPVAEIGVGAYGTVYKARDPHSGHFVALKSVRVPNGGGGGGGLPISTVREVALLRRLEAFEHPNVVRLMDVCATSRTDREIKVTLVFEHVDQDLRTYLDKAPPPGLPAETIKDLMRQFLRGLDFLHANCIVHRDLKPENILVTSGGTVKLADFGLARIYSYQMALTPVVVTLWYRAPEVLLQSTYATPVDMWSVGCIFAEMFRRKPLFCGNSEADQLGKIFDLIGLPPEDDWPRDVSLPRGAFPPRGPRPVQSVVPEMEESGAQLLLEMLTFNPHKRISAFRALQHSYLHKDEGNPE
Chain of Cyclin-dependent kinase 4/cyclin D1 (P24385 whole entry, further chain): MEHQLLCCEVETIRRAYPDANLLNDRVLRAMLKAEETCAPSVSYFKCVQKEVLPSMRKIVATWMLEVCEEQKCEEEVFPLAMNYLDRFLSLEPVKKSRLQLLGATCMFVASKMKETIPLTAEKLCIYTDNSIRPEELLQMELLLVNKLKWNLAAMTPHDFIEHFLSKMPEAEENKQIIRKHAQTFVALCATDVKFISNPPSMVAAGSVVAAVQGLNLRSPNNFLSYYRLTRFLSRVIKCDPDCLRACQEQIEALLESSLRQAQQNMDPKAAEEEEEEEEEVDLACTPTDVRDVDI
Chain of Serine/threonine-protein kinase PLK1 (P53350 whole entry): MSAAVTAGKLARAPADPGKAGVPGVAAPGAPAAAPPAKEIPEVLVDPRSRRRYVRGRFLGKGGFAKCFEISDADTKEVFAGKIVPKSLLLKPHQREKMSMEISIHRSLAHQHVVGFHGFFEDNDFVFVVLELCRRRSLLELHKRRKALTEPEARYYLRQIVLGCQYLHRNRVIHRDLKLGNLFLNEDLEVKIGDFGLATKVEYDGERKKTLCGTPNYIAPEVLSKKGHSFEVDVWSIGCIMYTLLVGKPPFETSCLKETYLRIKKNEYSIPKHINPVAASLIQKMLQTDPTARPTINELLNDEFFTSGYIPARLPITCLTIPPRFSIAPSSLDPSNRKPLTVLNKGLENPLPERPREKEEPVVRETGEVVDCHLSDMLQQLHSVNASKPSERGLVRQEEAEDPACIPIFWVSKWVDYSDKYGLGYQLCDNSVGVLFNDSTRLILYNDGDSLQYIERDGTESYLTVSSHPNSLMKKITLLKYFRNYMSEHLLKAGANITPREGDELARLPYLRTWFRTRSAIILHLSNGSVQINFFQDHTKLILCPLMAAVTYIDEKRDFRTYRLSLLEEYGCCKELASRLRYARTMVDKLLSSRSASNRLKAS

For `CNC(=N)SCCCn1c(=O)c2c(c1=O)n1c3ccccc3cc1c1cccc3ccn2c31`, the IC50 in experiment [1] is 7.4 µM; in [2], 6.7 µM; in [3] it was 9.7 µM; against Ephrin type-B receptor 4, 3.9 µM; against Insulin receptor, 6.3 µM; in experiment [4], 9.9 µM. In addition, the IC50 in [5] was determined as 6.3 µM; in [6], 6.2 µM; in experiment [7] it was 8.4 µM.

Regarding `CCN(CC)Cc1cn2c3c(cccc13)C1Cc3ccccc3N1C1=C2C(=O)NC1=O` (centres undefined), the zone of inhibition at 25 µM in the experiment on Streptomyces lividans [8] was determined as 7.5 mm. Moreover, in the experiment with Streptomyces lividans [9], the zone of inhibition at 100 µM was 12 mm. Further, the Activity in the experiment on Streptomyces coelicolor [10] stood at 92%. Moreover, in the experiment with Streptomyces lividans [11], the zone of inhibition at 5 µM was found to be 0 mm. Besides, in the experiment with Streptomyces lividans [12], the zone of inhibition at 50 µM was determined as 9 mm. In the experiment with Streptomyces lividans [13], the zone of inhibition at 10 µM was determined as 0 mm.

With `O=C(O)CN(CCOCCOCCN(CC(=O)O)CC(=O)O)CC(=O)O`, the Activity in the experiment with Streptomyces coelicolor [14] was 94%.

The compound `O=C1C2=C(C(=O)N1CCCSC1=NCCN1)n1ccc3cccc(c31)C1Cc3ccccc3N21` (centres undefined) gave an IC50 in [5] of 7.7 µM.

Take `CCN(CC)Cc1cn2c3c(cccc13)C1Cc3ccccc3N1C1=C2C(=O)N(C)C1=O` (centres undefined): the zone of inhibition at 25 µM in the experiment with Streptomyces lividans [8] is 0 mm. In the experiment with Streptomyces lividans [9], the zone of inhibition at 100 µM came out at 7.5 mm. In addition, the results for the Activity in the experiment with Streptomyces coelicolor [10] and with Streptomyces coelicolor [16] were 93% and 94%, respectively. Besides, the zone of inhibition at 400 µM with Streptomyces lividans [15] was 14 mm. For the same compound, in the experiment on Streptomyces lividans [12], the zone of inhibition at 50 µM is 0 mm. Besides, the zone of inhibition at 200 µM with Streptomyces lividans [17] worked out at 12 mm.

As for `CNC(=N)SCCCN1C(=O)C2=C(C1=O)n1ccc3cccc(c31)C1Cc3ccccc3N21` (centres undefined), the IC50 in [1] amounted to 6.7 µM; at Insulin receptor it was 5.1 µM; in experiment [5] it was 5.3 µM; in experiment [6], 5.7 µM; in experiment [7], 8 µM.

As for `N=C(N)SCCCn1c(=O)c2c(c1=O)n1c3ccccc3cc1c1cccc3ccn2c31`, the IC50 in experiment [1] amounted to 3.3 µM; in [2] it was 4.2 µM; in experiment [18] it was 4.1 µM; in experiment [19] it was 9 µM; in [20], 9.9 µM; against Ephrin type-B receptor 4, 2.3 µM. Besides, the IC50 in [21] is 7.7 µM; at Insulin receptor, 2.6 µM; in experiment [5], 3.6 µM; in experiment [22] it was 3.8 µM; at Focal adhesion kinase 1 it was 4.4 µM; in [23], 4 µM. Besides, the IC50 in experiment [6] came to 2.7 µM; in experiment [7], 1.2 µM.

`CCNC(=N)SCCCN1C(=O)C2=C(C1=O)n1ccc3cccc(c31)C1Cc3ccccc3N21` (centres undefined) gave an IC50 in experiment [5] of 6.8 µM.

The record behind these values is ChEMBL document CHEMBL1151764, “Search for inhibitors of bacterial and human protein kinases among derivatives of diazepines[1,4] annelated with maleimide and indole cycles” (J Med Chem, 2008).
